ChEMBL document CHEMBL1153581, “Synthesis, antiviral and anticancer activity of some novel thioureas derived from N-(4-nitro-2-phenoxyphenyl)-methanesulfonamide” (Eur J Med Chem, 2009)
Converted amounts (≈) assume the structure as drawn.

Key:
Sindbis virus = assay: Antiviral activity against Sindbis virus infected in african green monkey Vero cells assessed as protection against virus-induced cytopathogenicity; assay type: functional
[1] = Cytotoxicity against african green monkey Vero cells assessed as change in cell morphology; assay type: cell-based; details: chlorocebus sabaeus
Summary of the method: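 Vero cell cultures were used for the broad-spectrum antiviral screen. The MCC endpoint is the lowest concentration that causes a microscopically detectable alteration of cell morphology. Activity was called when 5 × MIC < MCC.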

Human alphaherpesvirus 1 [2] = assay: Antiviral activity against acyclovir-resistant thymidine kinase-deficient HSV1 KOS infected in human HEL cells assessed as protection against virus-induced cytopathogenicity; assay type: functional; details: Human alphaherpesvirus 1, KOS
HeLa = assay: Cytotoxicity against human HeLa cells assessed as change in cell morphology; assay type: functional
Summary of the method: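 The minimum cytotoxic concentration (MCC) is the concentration causing a microscopically detectable alteration of cell morphology in the uninfected host cell culture.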

[3] = test system: Vesicular stomatitis virus; assay: Antiviral activity against Vesicular stomatitis virus infected in human HeLa cells assessed as protection against virus-induced cytopathogenicity; assay type: functional
Coxsackievirus B4 [4] = assay: Antiviral activity against Coxsackievirus B4 infected in african green monkey Vero cells assessed as protection against virus-induced cytopathogenicity; assay type: functional; details: Enterovirus B
Coxsackievirus B4 [5] = assay: Antiviral activity against Coxsackievirus B4 infected in human HeLa cells assessed as protection against virus-induced cytopathogenicity; assay type: functional; details: Enterovirus B
[6] = test system: Human immunodeficiency virus 2; assay: Antiviral activity against HIV-2 ROD infected human MT4 cells assessed as protection against virus-induced cytopathogenicity; assay type: functional, organism-based; details: Human immunodeficiency virus 2, ISOLATE ROD
Summary of the method: (§1)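 HIV-1 (IIIB) or HIV-2 (ROD) infection of MT-4 cells, scored as protection against virus-induced cytopathicity. IC50 was derived from protection.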

[7] = Cytotoxicity against HIV-1 3B infected human MT4 cells; assay type: cell-based; details: HIV-1 3B-infected MT4 cells
[8] = test system: Mammalian orthoreovirus 1; assay: Antiviral activity against Reovirus 1 infected in african green monkey Vero cells assessed as protection against virus-induced cytopathogenicity; assay type: functional
Human alphaherpesvirus 1 [9] = assay: Antiviral activity against HSV1 KOS infected in HEL cells assessed as protection against virus-induced cytopathogenicity; assay type: functional; details: Human alphaherpesvirus 1, KOS
Human alphaherpesvirus 2 = assay: Antiviral activity against Herpes simplex virus 2 infected in HEL cells assessed as protection against in virus-induced cytopathogenicity; assay type: functional
Punta Toro virus = assay: Antiviral activity against Punta Toro virus infected in african green monkey Vero cells assessed as protection against virus-induced cytopathogenicity; assay type: functional
[10] = test system: Vesicular stomatitis virus; assay: Antiviral activity against sVesicular stomatitis virus infected in HEL cells assessed as protection against virus-induced cytopathogenicity; assay type: functional
[11] = Cytotoxicity against HEL cells assessed as change in cell morphology; assay type: cell-based; details: human
Summary of the method: (§2)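 HEL cell cultures examined under the microscope. Minimal cytotoxic concentration (MCC) is the concentration that causes a microscopically detectable alteration of cell morphology. Compounds were tested at subtoxic concentrations alongside the antiviral tests.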

Human respirovirus 3 = assay: Antiviral activity against Parainfluenza-3 virus infected in african green monkey Vero cells assessed as protection against virus-induced cytopathogenicity; assay type: functional
[12] = test system: Respiratory syncytial virus; assay: Antiviral activity against RSV infected in human HeLa cells assessed as protection against virus-induced cytopathogenicity; assay type: functional
[13] = test system: Human immunodeficiency virus 1; assay: Antiviral activity against HIV-1 3B infected human MT4 cells assessed as protection against virus-induced cytopathogenicity; assay type: functional, organism-based; details: Human immunodeficiency virus 1, 3B; summary of the method: as §1
Human alphaherpesvirus 3 [14] = assay: Antiviral activity against Varicella Zoster Virus OKA infected in HEL cells assessed as reduction in virus plaque formation; assay type: functional, organism-based; details: Human alphaherpesvirus 3, OKA
Summary of the method: (§3)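 Plaque reduction in HEL cells against CMV (AD-169, Davis) or VZV (TK⁺ OKA, TK⁻ 07/1), using a virus input of 20 PFU. EC50 is the concentration that reduced plaque formation by 50%.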

Human betaherpesvirus 5 = assay: Antiviral activity against Cytomegalovirus AD169 infected in HEL cells assessed as reduction in virus plaque formation; assay type: functional, organism-based; details: Human betaherpesvirus 5, AD169, HEL; summary of the method: as §3
[15] = Cytotoxicity against Cytomegalovirus infected HEL cells assessed as reduction in cell growth; assay type: cell-based; details: human
Cytomegalovirus = assay: Antiviral activity against Cytomegalovirus Davis infected in HEL cells assessed as reduction in virus plaque formation; assay type: functional, organism-based; details: Human betaherpesvirus 5, Davis; summary of the method: as §3
[16] = Cytotoxicity against Varicella Zoster Virus infected human […] cells assessed as change in cell morphology; assay type: cell-based
Human alphaherpesvirus 3 [17] = assay: Antiviral activity against thymidine kinase deficient Varicella Zoster Virus 07/1 infected in HEL cells assessed as reduction in virus plaque formation; assay type: functional, organism-based; details: Human alphaherpesvirus 3, 07/1, HEL; summary of the method: as §3
[18] = Cytotoxicity against Varicella Zoster Virus infected human […] cells assessed as reduction in cell growth; assay type: cell-based
[19] = Cytotoxicity against Cytomegalovirus infected HEL cells assessed as change in cell morphology; assay type: cell-based; details: human; summary of the method: as §2
[20] = Selectivity index, ratio of MCC for HEL cells to MIC50 for vesicular stomatitis virus; assay type: functional
Summary of the method: (§4)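 In HEL cell cultures, SI = MCC/MIC. MCC is the concentration giving microscopically detectable alteration of HEL cell morphology, and MIC is the minimal concentration effective against vaccinia or VSV cytopathicity.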

[21] = Selectivity index, ratio of MCC for HEL cells to MIC50 for vaccinia virus; assay type: functional; summary of the method: as §4

Row | SMILES | MIC50 (Sindbis virus) [µg/mL] | MCC [1] [µg/mL] | MIC50 (Human alphaherpesvirus 1 [2]) [µg/mL] | MCC (HeLa) [µg/mL] | MIC50 [3] [µg/mL] | MIC50 (Coxsackievirus B4 [4]) [µg/mL] | MIC50 (Coxsackievirus B4 [5]) [µg/mL] | IC50 [6] [µg/mL] | CC50 [7] [µg/mL] | MIC50 [8] [µg/mL] | MIC50 (Human alphaherpesvirus 1 [9]) [µg/mL] | MIC50 (Human alphaherpesvirus 2) [µg/mL] | MIC50 (Punta Toro virus) [µg/mL] | MIC50 [10] [µg/mL] | MCC [11] [µg/mL] | MIC50 (Human respirovirus 3) [µg/mL] | MIC50 [12] [µg/mL] | IC50 [13] [µg/mL] | EC50 (Human alphaherpesvirus 3 [14]) [µg/mL] | EC50 (Human betaherpesvirus 5) [µg/mL] | further results
1 | CS(=O)(=O)Nc1ccc(NC(=S)NCCc2ccc(Cl)cc2)cc1Oc1ccccc1 | > 20 | 100 | > 100 | 100 | > 20 | > 20 | > 20 | > 14.8 | 14.8 (≈ 31.2 µM) | > 20 | > 100 | > 100 | > 20 | > 100 | > 100 | > 20 | > 20 | > 14.8 |  |  | 
2 | Nc1nc2c(ncn2COC(CO)CO)c(=O)[nH]1 [GANCICLOVIR] |  |  | 2.4 (≈ 9.4 µM) |  |  |  |  |  |  |  | 0.032 (≈ 0.125 µM) | 0.0064 (≈ 0.0251 µM) |  | > 100 | > 100 |  |  |  | 1 (≈ 3.92 µM) | 1.4 (≈ 5.49 µM) | CC50 [15]: 80 µg/mL (≈ 313 µM); EC50 (Cytomegalovirus): 1.7 µg/mL (≈ 6.66 µM); CC50 [16]: > 50 µg/mL; EC50 (Human alphaherpesvirus 3 [17]): 15 µg/mL (≈ 58.8 µM); CC50 [18]: 190 µg/mL (≈ 744 µM); CC50 [19]: 400 µg/mL (≈ 1570 µM)
3 | CNC(=S)Nc1ccc(NS(C)(=O)=O)c(Oc2ccccc2)c1 | > 100 | > 100 | > 100 | > 100 | 100 (≈ 285 µM) | > 100 | > 100 | > 125 | > 125 | > 100 | > 100 | > 100 | > 100 | > 100 | > 100 | > 100 | > 100 | > 125 |  |  | 
4 | CCCNC(=S)Nc1ccc(NS(C)(=O)=O)c(Oc2ccccc2)c1 | > 8 | 40 | > 40 | 200 | > 40 | > 8 | > 40 | > 89.3 | 89.3 (≈ 235 µM) | > 8 | > 40 | > 40 | > 8 | > 40 | 200 | > 8 | 40 (≈ 105 µM) | > 89.3 | > 20 | 54.7 (≈ 144 µM) | CC50 [15]: 56 µg/mL (≈ 148 µM); EC50 (Cytomegalovirus): 54.7 µg/mL (≈ 144 µM); CC50 [16]: 100 µg/mL (≈ 263 µM); EC50 (Human alphaherpesvirus 3 [17]): > 20 µg/mL; CC50 [18]: 56 µg/mL (≈ 148 µM); CC50 [19]: > 100 µg/mL
5 | CS(=O)(=O)Nc1ccc(NC(=S)NCc2ccccc2)cc1Oc1ccccc1 | > 8 | 40 | > 8 | 40 | > 8 | > 8 | > 8 | > 18.3 | 61.6 (≈ 144 µM) | > 8 | > 8 | > 8 | > 8 | > 8 | 40 | > 8 | > 8 | 20.1 (≈ 47.1 µM) | > 4 | > 4 | CC50 [15]: 45.2 µg/mL (≈ 106 µM); EC50 (Cytomegalovirus): > 4 µg/mL; CC50 [16]: 20 µg/mL (≈ 46.8 µM); EC50 (Human alphaherpesvirus 3 [17]): > 4 µg/mL; CC50 [18]: 45.2 µg/mL (≈ 106 µM); CC50 [19]: 20 µg/mL (≈ 46.8 µM)
6 | O=c1[nH]c(=O)n([C@H]2C[C@H](O)[C@@H](CO)O2)cc1/C=C/Br [BRIVUDINE] | > 250 | > 250 | > 250 | > 250 | > 250 | > 250 | > 250 |  |  | > 250 |  | 10 (≈ 30 µM) | > 250 | > 250 | > 250 | > 250 | > 250 |  |  |  | 
7 | CS(=O)(=O)Nc1ccc(NC(=S)Nc2ccc([N+](=O)[O-])cc2)cc1Oc1ccccc1 | > 8 | 40 | 8 (≈ 17.4 µM) | 40 | > 8 | > 8 | > 8 | > 15.2 | 15.2 (≈ 33.1 µM) | > 8 | > 8 | > 8 | > 8 | 8 (≈ 17.4 µM) | 40 | > 8 | > 8 | > 15.2 | > 20 | 54.7 (≈ 119 µM) | Selectivity Index [20]: 5; CC50 [15]: > 100 µg/mL; EC50 (Cytomegalovirus): 54.7 µg/mL (≈ 119 µM); Selectivity Index [21]: 5; CC50 [16]: 100 µg/mL (≈ 218 µM); EC50 (Human alphaherpesvirus 3 [17]): > 20 µg/mL; CC50 [18]: > 100 µg/mL; CC50 [19]: > 100 µg/mL
